From PubChem BioAssay
The source made the active and inactive calls. Rule as the data show it, unless noted: active = inhibition above about 30%; inactive = the rest.

How the values were obtained:
[1] = Her2 expression decrease, cell viability multiplex – SKBR3 breast tumor cells, AlphaScreen, ATP viability, primary screen (AID 461;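 active = Her2 level under about 52% in both replicate screens, with viability over 70% of control, limit read from the data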;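 as to Her2 level: lower value means less Her2 protein in the cells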;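 as to viability: percent of carrier control wells set as 100% viability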); conditions: SKBR3 Her2 protein level, 18-24 h, measured here: SKBR3 viability, ATP luminescence, at 10 µM
[2] = target: Receptor tyrosine-protein kinase erbB-2 (Homo sapiens) (UniProt P04626); experiment: as above; conditions: 18-24 h, at 10 µM, stronger effect = lower value
Receptor tyrosine-protein kinase erbB-2 (Homo sapiens), sequence (P04626 whole entry, looked up): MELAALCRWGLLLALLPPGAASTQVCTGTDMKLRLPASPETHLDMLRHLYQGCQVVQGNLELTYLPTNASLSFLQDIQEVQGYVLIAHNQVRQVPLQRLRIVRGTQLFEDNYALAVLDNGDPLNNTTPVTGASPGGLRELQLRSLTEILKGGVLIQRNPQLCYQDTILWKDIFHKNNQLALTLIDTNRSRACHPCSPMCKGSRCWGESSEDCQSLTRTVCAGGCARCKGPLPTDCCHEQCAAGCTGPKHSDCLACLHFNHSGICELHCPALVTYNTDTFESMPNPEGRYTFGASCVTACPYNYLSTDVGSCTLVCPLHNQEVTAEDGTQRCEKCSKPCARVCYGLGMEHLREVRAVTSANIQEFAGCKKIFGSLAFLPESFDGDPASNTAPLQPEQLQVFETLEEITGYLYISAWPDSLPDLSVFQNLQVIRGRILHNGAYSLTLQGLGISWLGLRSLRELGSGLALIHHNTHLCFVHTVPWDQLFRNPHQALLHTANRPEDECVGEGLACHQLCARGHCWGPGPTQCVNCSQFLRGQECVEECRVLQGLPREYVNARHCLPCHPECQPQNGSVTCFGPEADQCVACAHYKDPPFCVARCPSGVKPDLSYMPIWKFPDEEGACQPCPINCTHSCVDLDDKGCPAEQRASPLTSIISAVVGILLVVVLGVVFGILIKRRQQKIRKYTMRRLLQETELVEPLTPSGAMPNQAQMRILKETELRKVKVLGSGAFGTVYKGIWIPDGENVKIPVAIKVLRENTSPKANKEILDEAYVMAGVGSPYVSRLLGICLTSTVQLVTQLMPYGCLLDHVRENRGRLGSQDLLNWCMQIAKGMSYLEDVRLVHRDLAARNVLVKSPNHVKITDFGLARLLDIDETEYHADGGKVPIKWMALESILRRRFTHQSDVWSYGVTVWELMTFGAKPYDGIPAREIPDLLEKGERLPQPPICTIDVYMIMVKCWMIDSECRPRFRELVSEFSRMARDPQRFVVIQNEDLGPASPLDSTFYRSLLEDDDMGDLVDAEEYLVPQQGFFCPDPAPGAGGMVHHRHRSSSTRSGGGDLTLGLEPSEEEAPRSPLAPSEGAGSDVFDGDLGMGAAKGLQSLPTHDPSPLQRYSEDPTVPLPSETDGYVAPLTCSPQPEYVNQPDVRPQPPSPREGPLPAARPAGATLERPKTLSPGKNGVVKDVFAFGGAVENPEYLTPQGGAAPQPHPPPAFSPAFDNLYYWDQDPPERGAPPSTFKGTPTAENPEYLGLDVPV

[3] = reduced viability of SK-BR-3 breast cancer cells – cell-based, 24 h, human, pilot screen (AID 572;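 active = viability at or below 10% of carrier control in both of two separate runs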;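 also: compound exposure lasted between 18 and 24 h rather than exactly 24 h; 100% = carrier-treated control wells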); conditions: SK-BR-3 viability, CellTiter-Glo luminescence, at 10 µM, stronger effect = lower value
[4] = HUVEC growth inhibition – cell-based, human, primary screen (AID 575;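 active = viability at or below 30% in both replicate assays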;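 also: 100% = median of untreated cell wells with 0.1% DMSO on each plate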); conditions: HUVEC proliferation, CellTiter-Glo luminescence, 72 h; at 10 µM; stronger effect = lower value
Method in brief: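 System – primary HUVEC, no more than 12 passages · Medium – Low-serum (2% FBS) EBM, supplemented · Times – 72 h exposure, 37 °C, 5% CO2, 30 min RT equilibration · Measured by – luminescent ATP assay · Read-out – % viability relative to median vehicle-well signal on each plate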

[5] = H69AR cell proliferation blockers – human, duplicate replicates, primary screen (AID 580;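 active = viability at or under a set limit in both replicates, limit being median viability minus 3 SD, cut at about 48% in these data, passing the limit was not always enough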;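 also: 100% = mean luminescence of untreated wells and 0% = no signal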); conditions: H69AR lung tumor cells viability, ATP luminescence, 72 h; at 10 µM; stronger effect = lower value
[6] = MRP1 drug-resistance reversers in H69AR cells – cell-based, doxorubicin co-treatment, pilot screen (AID 601;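 active = viability loss from added drug above about 55%, and viability with drug at most 40%, in both replicates, limit read from the data, passing the limit was not always enough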); conditions: CellTiter-Glo, 72 h, at 10 µM; for differential viability (reversal): stronger effect = higher value
[7] = yeast transport mutant growth inhibition pilot in 384-well plates, post-Golgi transport modulator project (AID 636; in the data active = inhibition above about 31%); conditions: absorbance 615 nm, about 18 h, stronger effect = higher value
[8] = growth suppression of yeast trafficking mutant, preliminary HTS, modulators of trafficking downstream of Golgi apparatus project, 1536-format plate, OD 615 nm (AID 637); conditions: yeast transport mutant growth, absorbance 615 nm, 18 h; stronger effect = higher value
[9] = H69AR cells + 2 uM doxorubicin, measured here: viability with 2 uM doxorubicin, stronger effect = lower value
[10] = H69AR cells, compound alone cytotoxicity

Compound | viability [1] [%] | Her2 level [2] | viability [3] | viability [4] | viability [5] | differential viability (reversal) ([6]; H69AR cells + 2 uM doxorubicin) | viability [6, 9] [%] | viability [6, 10] [%] | inhibition [7] | inhibition [8]
Cc1nnc(SCC(=O)NC(C)(C)C)n1CCc1ccccc1 | 93.5 | 92.5% (inactive) | 93.5% (inactive) | 105% (inactive) | 95.6% (inactive) | 4.22% (inactive) | 91.4 | 95.6 | -6.53% (inactive) | 5.65% (inactive)
Cc1ccc(C)c(-n2c(Cc3cc(=O)[nH]c(=O)[nH]3)nnc2SCC(=O)NCc2ccco2)c1 | 131 | 142% (inactive) | 131% (inactive) | 100% (inactive) | 102% (inactive) | 13.3% (inactive) | 89 | 102 | -6% (inactive) | -5% (inactive)
Cc1ccc(-c2nnc(SCC(=O)N3CC(C)CC(C)C3)o2)cc1C (stereo not given) | 97 | 106% (inactive) | 97% (inactive) | 71.4% (inactive) | 90.7% (inactive) | -2.04% (inactive) | 92.7 | 90.7 | -2.13% (inactive) | -4.75% (inactive)
C(#Cc1ccccc1)Cn1nnc2ccccc21 | 80.5 | 86.5% (inactive) | 80.5% (inactive) | 99% (inactive) | 83.1% (inactive) | 7.46% (inactive) | 75.6 | 83.1 | 0.9% (inactive) | 4.33% (inactive)
CC(=O)c1ccc(NC(=O)c2cc(CC(C)C)on2)cc1 | 93 | 114% (inactive) | 93% (inactive) | 120% (inactive) | 89.2% (inactive) | -1.95% (inactive) | 91.1 | 89.2 | 6.15% (inactive) | -8.67% (inactive)
Cc1ccc(-c2nnc(SC(C)C#N)n2N)cc1 (stereo not given) | 108 | 83% (inactive) | 108% (inactive) | 88.5% (inactive) | 92.3% (inactive) | 9.2% (inactive) | 83.1 | 92.3 | -5.68% (inactive) | 4.44% (inactive)
CCOC(=O)C1=C(C)NC(=O)C(C#N)C1c1ccco1 (stereo not given) | 104 | 85% (inactive) | 104% (inactive) | 92.6% (inactive) | 90% (inactive) | -0.555% (inactive) | 90.6 | 90 | -4.8% (inactive) | -1.31% (inactive)
Cc1ccnc(NS(=O)(=O)c2ccc(NC(=O)Cc3cccs3)cc2)n1 | 94.5 | 111% (inactive) | 94.5% (inactive) | 87.6% (inactive) | 100% (inactive) | 8.61% (inactive) | 91.9 | 100 | 2.84% (inactive) | -2.79% (inactive)
CN(C)c1cccc(C(=O)OCC(=O)NCc2ccco2)c1 | 102 | 86.5% (inactive) | 102% (inactive) | 87% (inactive) | 86.2% (inactive) | 7.69% (inactive) | 78.6 | 86.2 | -4.81% (inactive) | -2.22% (inactive)
Cc1[nH]c2c(C)cccc2c(=O)c1Br | 104 | 81% (inactive) | 104% (inactive) | 114% (inactive) | 91.9% (inactive) | 3.28% (inactive) | 88.7 | 91.9 | -6.93% (inactive) | 6.07% (inactive)
Cc1ccccc1OCc1nnc(SCC(=O)NCc2ccccc2)n1C | 96 | 84.5% (inactive) | 96% (inactive) | 88.4% (inactive) | 104% (inactive) | 8.75% (inactive) | 95.2 | 104 | -4.66% (inactive) | -3.02% (inactive)
CC(C)(C)OC(=O)N1CCOCCOCCN(C(=O)OC(C)(C)C)CCOCCOCC1 | 97.5 | 112% (inactive) | 97.5% (inactive) | 83% (inactive) | 93.4% (inactive) | -2.94% (inactive) | 96.4 | 93.4 | -3.16% (inactive) | 5.74% (inactive)
c1ccc(-c2n[nH]c3ccccc23)cc1 | 118 | 85% (inactive) | 118% (inactive) | 84.9% (inactive) | 103% (inactive) | 11.4% (inactive) | 91.9 | 103 | -3.55% (inactive) | 2.1% (inactive)
Cc1ccc2cc(C(c3nnnn3CC3CCCO3)N3CCc4ccccc4C3)c(=O)[nH]c2c1 (stereo not given) | 87 | 82% (inactive) | 87% (inactive) | 105% (inactive) | 100% (inactive) | -2.15% (inactive) | 102 | 100 | -3.84% (inactive) | -6.83% (inactive)
CC(=O)c1cccc(NC(=O)NCc2ccccn2)c1 | 91 | 87% (inactive) | 91% (inactive) | 92% (inactive) | 97.6% (inactive) | 6.09% (inactive) | 91.5 | 97.6 | -4.47% (inactive) | -4.17% (inactive)
CN(C)/C=C1\N=C(c2ccc(Cl)cc2Cl)OC1=O | 102 | 108% (inactive) | 102% (inactive) | 92.7% (inactive) | 95.9% (inactive) | 19.6% (inactive) | 76.3 | 95.9 | -3.29% (inactive) | -3.97% (inactive)

Compound | viability [1] [%] | Her2 level [2] | viability [3] | viability [4] | viability [5] | differential viability (reversal) ([6]; H69AR cells + 2 uM doxorubicin) | viability [6, 9] [%] | viability [6, 10] [%] | inhibition [7] | inhibition [8]
CCN(CC)S(=O)(=O)c1ccc2oc(C(=O)O)c(C)c2c1 | 108 | 100% (inactive) | 108% (inactive) | 102% (inactive) | 103% (inactive) | 10.4% (inactive) | 92.2 | 103 | -0.4% (inactive) | 4.43% (inactive)
Brc1ccc2[nH]ncc2c1 | 101 | 78% (inactive) | 101% (inactive) | 110% (inactive) | 91.6% (inactive) | 0.11% (inactive) | 91.5 | 91.6 | -2.5% (inactive) | 1.43% (inactive)
CCN1CCN(c2c(Cl)cccc2NC(=O)c2ccc3c(c2)OCCO3)CC1 | 80 | 84.5% (inactive) | 80% (inactive) | 95.2% (inactive) | 81.7% (inactive) | 1.33% (inactive) | 80.4 | 81.7 | -5% (inactive) | 3% (inactive)
O=C(CN(Cc1ccc(F)cc1)C(=O)Cn1nnc2ccccc21)NCC1CCCO1 (stereo not given) | 110 | 90.5% (inactive) | 110% (inactive) | 118% (inactive) | 90.3% (inactive) | 4.51% (inactive) | 85.8 | 90.3 | 0.13% (inactive) | -1.64% (inactive)
Cc1cc(Nc2ccccc2F)n2ncnc2n1 | 101 | 97.5% (inactive) | 101% (inactive) | 99% (inactive) | 97.1% (inactive) | 8.83% (inactive) | 88.3 | 97.1 | -0.67% (inactive) | 0.16% (inactive)
O=S(=O)(c1ccc(OCC(O)CN2CCc3ccccc3C2)cc1)N1CCOCC1 (stereo not given) | 89 | 83.5% (inactive) | 89% (inactive) | 98.2% (inactive) | 87.6% (inactive) | 2.98% (inactive) | 84.6 | 87.6 | -1.71% (inactive) | -2.73% (inactive)
COCCn1c(C)c(C(=O)O)sc1=S | 99 | 118% (inactive) | 99% (inactive) | 108% (inactive) | 104% (inactive) | 12.4% (inactive) | 91.3 | 104 | 0.79% (inactive) | -6.5% (inactive)
CCC(=O)N1CCc2cc(S(=O)(=O)CCC(=O)Nc3nc(C)cs3)ccc21 | 106 | 85% (inactive) | 106% (inactive) | 90.5% (inactive) | 74.4% (inactive) | 7.69% (inactive) | 66.8 | 74.4 | -4.8% (inactive) | -5.9% (inactive)
COC(=O)c1cc(OC)c(OC)cc1NC(=O)CC1CCCCC1 | 104 | 96.5% (inactive) | 104% (inactive) | 99.3% (inactive) | 103% (inactive) | 9.91% (inactive) | 93.6 | 103 | 0.79% (inactive) | -2.9% (inactive)
CCOc1ccccc1N1CCN(c2nc3ccccc3nc2C(C#N)C(=O)OC)CC1 (stereo not given) | 74 | 78% (inactive) | 74% (inactive) | 71.7% (inactive) | 83.9% (inactive) | -4.64% (inactive) | 88.5 | 83.9 | 1.45% (inactive) | -2.1% (inactive)
O=C(C1CCCO1)N1CCN(C(c2ccccc2)c2ccccc2)CC1 (stereo not given) | 98.5 | 94% (inactive) | 98.5% (inactive) | 89.1% (inactive) | 96% (inactive) | 6.47% (inactive) | 89.5 | 96 | -0.91% (inactive) | 2.62% (inactive)
COCCNC(=O)c1c(N)n(/N=C/c2cccs2)c2nc3ccccc3nc12 | 110 | 75.5% (inactive) | 110% (inactive) | 78.2% (inactive) | 74.7% (inactive) | 0.24% (inactive) | 74.4 | 74.7 | 0.66% (inactive) | 3.11% (inactive)
O=c1cc(C(F)F)oc2c1ccc1ccccc12 | 93.5 | 98.5% (inactive) | 93.5% (inactive) | 74.8% (inactive) | 81.7% (inactive) | -9.89% (inactive) | 91.6 | 81.7 | -0.91% (inactive) | 2.33% (inactive)
CCCCOC(=O)Cn1c(=N)n(CCN2CCOCC2)c2ccccc21 | 77 | 102% (inactive) | 77% (inactive) | 85.4% (inactive) | 95.5% (inactive) | 16.3% (inactive) | 79.2 | 95.5 | -7.47% (inactive) | 0.16% (inactive)
CCOc1ccccc1N(C(=O)c1ccco1)C(C(=O)NC1CCCC1)c1cccnc1 (stereo not given) | 84 | 104% (inactive) | 84% (inactive) | 101% (inactive) | 90.5% (inactive) | -6.1% (inactive) | 96.6 | 90.5 | -1.78% (inactive) | -2.54% (inactive)
CC(=O)c1c(C)[nH]c(C(=O)NCc2cccs2)c1C | 97 | 90% (inactive) | 97% (inactive) | 93.8% (inactive) | 94.9% (inactive) | 11.2% (inactive) | 83.7 | 94.9 | 0.39% (inactive) | -1.45% (inactive)
